One experiment deals with THP-1. The experiment is described as follows: Inhibitory concentration against TNF-alpha production in THP-1 cells. Type of experiment: functional, cell-based. Conditions: Homo sapiens.
The nature of experiment [1]: Inhibitory activity against mitogen-activated protein kinase p38. Set-up: species or system Homo sapiens.
Experiment [2] in a line: Inhibitory activity against c-Jun N-terminal kinase 3 (JNK3). Set-up: species or system Homo sapiens.
Another experiment concerns Cell line. The experiment is described as follows: Inhibitory concentration against LPS-induced release of TNF-alpha in human whole blood. Type of experiment: functional, cell-based.
The species named for the next experiment is Mus musculus. The experiment is described as follows: Effective dose against murine LPS challenge model. Type of experiment: functional. The method, boiled down: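 Oral dosing to BALB/c mice (n = 5) 1 h before intravenous LPS ([…]); blood taken 90 min after LPS, serum TNF-α measured by ELISA; % inhibition = [(vehicle control − compound)/(vehicle control)] × 100; ED50 derived from this inhibition.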

A further experiment is filed under the species Rattus norvegicus. Kind of experiment: Effective dose against rat collagen-induced arthritis (CIA) model. Type of experiment: functional.

The results in this text go back to ChEMBL document CHEMBL1144395, “Design and synthesis of potent pyridazine inhibitors of p38 MAP kinase” (Bioorg Med Chem Lett, 2005).

As for `O=C(CO)N1CCN(c2cc(-c3ccncc3)c(-c3cccc4ccccc34)nn2)C[C@@H]1Cc1ccccc1`, inhibition in the experiment with THP-1 was half-maximal at 552 nM (IC50). Moreover, the Ki (in general, a dissociation constant, usually derived from enzyme kinetics or from competition with a known ligand) worked out at 31.8 nM in experiment [1] and 72.5 nM in experiment [2].

Regarding `C[C@H](Nc1nccc(-c2cc(C3CCNCC3)nnc2-c2cccc(C(F)(F)F)c2)n1)c1ccccc1`, the results for the IC50 in the experiment on THP-1 and in the experiment with Cell line were 5.3 nM and 1560 nM, respectively. Moreover, the Ki in experiment [1] is 1.6 nM; in experiment [2], 1580 nM.

On to `O=C(CNc1nccc(-c2cc(C3CCNCC3)nnc2-c2cccc(C(F)(F)F)c2)n1)c1ccccc1`, for which the IC50 (usually the concentration that gives 50% inhibition) in the experiment on THP-1 came out at 1290 nM. The values for the Ki in experiment [1] and in experiment [2] were 709 nM and over 10000 nM, respectively.

Take `CC(C)C[C@H]1CN(c2cc(-c3ccncc3)c(-c3cccc4ccccc34)nn2)CCN1`: the IC50 in the experiment on THP-1 was 63.6 nM; in the experiment with Cell line, 547 nM. Moreover, the Ki amounted to 29.7 nM in experiment [1] and 650 nM in experiment [2].

Turning to `N[C@H](CNc1cc(-c2ccncc2)c(-c2cccc3ccccc23)nn1)Cc1ccccc1`, the IC50 was found to be 50.1 nM in the experiment on THP-1 and 165 nM with Cell line. For the same compound, the values for the Ki in experiment [1] and in experiment [2] were 7 nM and 735 nM, respectively.

For `O=C(CO)N[C@H](CNc1cc(-c2ccncc2)c(-c2cccc3ccccc23)nn1)Cc1ccccc1`, the IC50 with THP-1 came to 661 nM. The values for the Ki in experiment [1] and in experiment [2] were 65.9 nM and 211 nM, respectively.

Consider `CC(C)N[C@H](CNc1cc(-c2ccncc2)c(-c2cccc3ccccc23)nn1)Cc1ccccc1`, for which the half-inhibitory concentration (IC50) in the experiment on THP-1 amounted to 110 nM. The results for the Ki in experiment [1] and in experiment [2] were 20.4 nM and 598 nM, respectively.

Turning to `N[C@H](CNc1cc(-c2ccncc2)c(-c2cccc3ccccc23)nn1)Cc1ccc(F)cc1`, the IC50 in the experiment on THP-1 worked out at 92.2 nM; with Cell line, 948 nM. In addition, the Ki in experiment [1] is 1.8 nM; in experiment [2], 1060 nM.

`CC(N)(CNc1cc(-c2ccncn2)c(-c2cccc(C(F)(F)F)c2)nn1)Cc1ccccc1` (centres undefined) gave an IC50 in the experiment with THP-1 of 251 nM. Moreover, the Ki in experiment [1] was 179 nM; in experiment [2] it was over 10000 nM.

With `N[C@H](CNc1cc(-c2ccncn2)c(-c2cccc(C(F)(F)F)c2)nn1)Cc1ccccc1`, the IC50 was 40.2 nM in the experiment with THP-1 and 1830 nM in the experiment with Cell line. For the same compound, the results for the Ki in experiment [1] and in experiment [2] were 56.2 nM and over 10000 nM, respectively.

For `C[C@H](Nc1cc(-c2cc(C3CCNCC3)nnc2-c2cccc(C(F)(F)F)c2)ccn1)c1ccccc1`, the values for the IC50 with THP-1 and with Cell line were 21.5 nM and 5850 nM, respectively. For the same compound, the Ki was found to be 2.1 nM in experiment [1] and 2970 nM in experiment [2].

In the case of `CC(Nc1nccc(-c2cc(C3CCNCC3)nnc2-c2cccc(C(F)(F)F)c2)n1)c1ccc(F)cc1` (centres undefined), the IC50 with THP-1 worked out at 93.4 nM. In addition, the values for the Ki in experiment [1] and in experiment [2] were 10.2 nM and over 10000 nM, respectively.

As to `c1ccc(C[C@H]2CN(c3cc(-c4ccncc4)c(-c4cccc5ccccc45)nn3)CCN2)cc1`, the ED50 – broadly, the dose at which the effect has come halfway, by size or by number of responders – in the experiment listed under Mus musculus worked out at 1.28 mg/kg; in the experiment listed under Rattus norvegicus, 2.7 mg/kg. The figures for the IC50 with THP-1 and in the experiment with Cell line were 67.6 nM and 240 nM, respectively. In addition, the figures for the Ki in experiment [1] and in experiment [2] were 7.3 nM and 160 nM, respectively.

With `O=C(CNc1nccc(-c2cc(C3CCNCC3)nnc2-c2cccc(C(F)(F)F)c2)n1)c1ccc(F)cc1`, in the experiment with THP-1, the IC50 stood at 1240 nM. For the same compound, the values for the Ki in experiment [1] and in experiment [2] were 1770 nM and over 10000 nM, respectively.

`c1ccc(C[C@@H](CNc2cc(-c3ccncc3)c(-c3cccc4ccccc34)nn2)N2CCCC2)cc1` displayed an IC50 with THP-1 of 5.5 nM. Besides, the results for the Ki in experiment [1] and in experiment [2] were 9.2 nM and 81.5 nM, respectively.
